# Published values pooled from the literature.
# Protocols differ between the studies behind these lines.
# Target: Phosphatidylinositol 4-phosphate 3-kinase C2 domain-containing subunit beta (PIK3C2B, Homo sapiens, UniProt O00750)
Compound,test,conditions,measurement,result
CCCCC(=O)Nc1ccc(-c2ccc3ncn(CCC)c(=O)c3c2)cn1,"binding, competition with immobilised ligand",0.5 µM,remaining binding,100%
C#Cc1cnc(Nc2ccnc(CO)c2)nc1Nc1ccccc1S(C)(=O)=NC#N (centres unmarked),cell-free assay,1 µM,remaining signal,100%
C=CC(=O)N1CCC([C@@H]2CCNc3c(C(N)=O)c(-c4ccc(Oc5ccccc5)cc4)nn32)CC1,"enzyme activity, inhibitor",1 µM,inhibition,0%
N#Cc1ccc(NC(=O)Nc2ccccc2)cc1,"cell-free assay, competition with immobilised ligand",25 µM,remaining binding,79%
C[C@H]1CC[C@H](n2c3cnccc3c3cnc(Nc4ccc5c(n4)CCN(C(=O)CO)C5)nc32)CC1,cell-free assay,1 µM,remaining signal,100%
C1=C/COCc2cc(ccc2OCCN2CCCC2)Nc2nccc(n2)-c2cccc(c2)COC/1,binding,0.1 µM,remaining binding,87%
CC#CC(=O)N1CCC[C@H]1c1nc(-c2ccc(C(=O)Nc3ccccn3)cc2)c2c(N)nccn12,"enzyme activity, inhibitor",1 µM,inhibition,0%
CN1CCN(C(=O)c2ccc(NC(=O)Nc3ccc(N(C)c4ccnc(Nc5ccc(CS(C)(=O)=O)cc5)n4)cc3)cc2)CC1,binding,1 µM,remaining binding,100%
